S1P3 antag: antagonists of human S1P3 receptor; Q99500; CHO S1P3 NFAT-BLA reporter, FRET fluorescence, antagonist mode; inhibition, % at 4.98 µM; 170,000 compounds, 0.27% hits;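 active = inhibition above the plate cutoff, the mean inhibition of test wells on that plate plus 3 SD, cut at about 28% in these data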;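 note: cells challenged with S1P at its EC80 of 0.8 µM; blue over green emission ratio from cleaved BLA substrate after 4 h stimulation; 0% = S1P-stimulated wells and 100% = unstimulated DMSO-only wells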
FXIa inh 1536: inhibitors of human coagulation factor XIa; purified FXIa, Boc-Glu-Ala-Arg-AMC fluorogenic substrate; inhibition, % at 5 µM; 220,000 compounds, 0.14% hits;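 active = inhibition of at least 40%; inactive = inhibition below 40%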;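 note: fluorescence of freed AMC excited at 355 nm; 0% = enzyme without compound and 100% = no enzyme blank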
Target sequence (P03951 19-387 limits assumed): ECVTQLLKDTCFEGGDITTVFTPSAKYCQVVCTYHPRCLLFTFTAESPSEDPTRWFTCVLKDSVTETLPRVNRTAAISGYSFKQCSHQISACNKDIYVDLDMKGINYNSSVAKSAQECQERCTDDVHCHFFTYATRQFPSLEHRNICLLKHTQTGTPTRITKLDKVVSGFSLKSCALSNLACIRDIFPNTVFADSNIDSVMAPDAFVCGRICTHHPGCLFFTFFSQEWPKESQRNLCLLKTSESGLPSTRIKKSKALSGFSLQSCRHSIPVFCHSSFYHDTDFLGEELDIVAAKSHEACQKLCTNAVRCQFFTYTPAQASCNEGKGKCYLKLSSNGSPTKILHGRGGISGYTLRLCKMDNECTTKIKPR
Target sequence (P03951 388-625 limits assumed): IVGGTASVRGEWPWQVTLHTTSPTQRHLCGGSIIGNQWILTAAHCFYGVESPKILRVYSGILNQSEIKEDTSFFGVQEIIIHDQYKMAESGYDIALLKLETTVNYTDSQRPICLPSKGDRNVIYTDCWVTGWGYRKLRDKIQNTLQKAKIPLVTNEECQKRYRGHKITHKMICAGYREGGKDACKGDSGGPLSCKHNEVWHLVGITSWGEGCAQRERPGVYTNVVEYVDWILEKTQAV
Thrombin inh: thrombin (human) inhibition. alpha-thrombin, Boc-VPR-AMC fluorogenic substrate cleavage. inhibition, % at 5 µM. 220,000 compounds, 0.26% hits;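 active = inhibition at or above 40%; inactive = inhibition below 40%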;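 note: 0% = enzyme with no compound and 100% = wells without enzyme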
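Material: human alpha-thrombin protein. Incubation: reaction at ambient temperature. Technique: fluorescence of released AMC, ex 355 nm, em 460 nm. Control set: no-compound enzyme wells and no-enzyme blanks. Also added: Boc-VPR-AMC substrate, 15 µM final. Buffer or medium: pH 7.5 Tris (50 mM) with NaCl 150 mM, Tween 20 0.05%.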
hK5 inh: blocks human kallikrein 5 protease activity; Q9Y337; recombinant hK5, fluorogenic AMC substrate cleavage; inhibition, % at 5 µM; 210,000 compounds, 0.59% hits;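 active = inhibition of 40% or more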;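 note: 0% = enzyme controls without compound and 100% = no-enzyme blanks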
FXIIa inh: blocks human coagulation factor XIIa protease activity. P00748. purified FXIIa, Boc-QGR-AMC fluorogenic substrate, 2 h. inhibition, % at 5 µM. 220,000 compounds, 0.3% hits; in the data active = inhibition above about 40%;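 note: 0% = enzyme with no compound and 100% = blank without enzyme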
DTT redox prof: compounds producing H2O2 with reducing agent – biochemical, NIH compound library profiling, artefact control for MLSCN library redox annotation, primary screen; DTT-dependent redox cycling H2O2, phenol red/HRP absorbance; 100% = 100 µM peroxide control, 0% = buffer; activation, % at 10 µM; 200,000 compounds, 0.03% hits;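 active = activation of at least 50% relative to the plate's high and low controls in the primary single-dose screen; inactive = activation below 50%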;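 note: compound incubated with DTT at 0.8 mM final as the reducing agent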
Active calls of the source: *; · = not tested or not shown. Most compounds without a hit are left out; they make up all but 1.2% or so of the library.

SMILES	S1P3 antag	FXIa inh 1536	Thrombin inh	hK5 inh	FXIIa inh	DTT redox prof
COc1cccc(CNC(=O)C2CCC(CNS(=O)(=O)c3cccc4nsnc34)CC2)c1 (stereo not drawn)	·	1	2	1	9	-1
COc1ccccc1C(=O)Nn1cnc2ccccc2c1=O	-44	4	1	-10	12	0
Cn1c(SCC(=O)NNC(=S)Nc2ccccc2)nnc1-c1ccncc1	-3	-1	50*	-4	8	·
COCCNC(=O)CC(NS(=O)(=O)c1ccc(C)cc1)c1ccco1 (stereo not drawn)	10	0	10	46*	52*	0
Cc1occc1C(=O)NNC(=O)c1ccccc1C(=O)O	-1	-6	-5	-7	0	-1
Cc1nc(/N=C\N(C)C)sc1C(=O)Nc1ccccc1	-19	11	25	48*	14	3
O=c1c2oc3nc4c(cc3c2ncn1CCCc1ccccc1)CCCC4	5	-2	-6	-3	3	·
COc1ccc(-c2cc(C(F)F)n3ncc(C(=O)n4ccnc4C)c3n2)cc1	-9	-4	88*	-17	-3	1
Cc1ccc2oc3c(c(=O)c2c1)C(c1cccc(O)c1)N(c1ccccn1)C3=O (stereo not drawn)	-5	-8	-2	-1	0	-3
Cc1occc1C(=O)NNC(=O)c1ccccc1Br	-4	16	8	46*	21	-1
Cc1ccc(Cl)cc1N1CCN(C(=O)COc2ccc(S(=O)(=O)NC(C)C)cc2)CC1	-8	17	20	46*	22	-1
Cc1cc(C)cc(NC(=O)CSc2nnc(-c3ccccc3C)o2)c1	-18	6	17	54*	-5	3
COCCN(C(=O)C1CC1)c1nnc(-c2ccc(C)cc2)s1	·	34	1	-4	64*	2
CCOc1ccccc1/C=C(\NC(=O)c1ccccc1)C(=O)NCCC(=O)O	-12	8	-3	-11	17	0
CC(C)Cc1cc(C(=O)NCc2cccs2)no1	-15	8	21	55*	8	0
COc1ccc(OC)c2c1C(=O)C(Cl)=C(Cl)C2=O	31*	-2	-6	-2	1	·
CCOc1ccccc1/C=C(/NC(=O)c1ccccc1)C(=O)NCC(=O)O	1	16	11	47*	2	0
O=C(Cc1cccs1)Nc1cccc(C(=O)Nc2ccco2)c1	52*	-5	-10	-19	2	0
CCN(CC)S(=O)(=O)c1cc(NC(=O)[C@@H](NC(N)=O)C(C)C)ccc1C	-1	-3	-10	-1	5	0
O=C(COC(=O)C12CC3CC(CC(O)(C3)C1)C2)N1CCN(S(=O)(=O)c2ccc(Cl)cc2)CC1	-12	3	2	-24	12	3
Cc1ccc(NC2CC(=O)N(c3cccc([N+](=O)[O-])c3)C2=O)cc1 (stereo not drawn)	-1	-4	-1	-1	5	0
O=C(O)c1ccc(N/C(=N\S(=O)(=O)c2ccc(Cl)cc2)c2ccccc2)cc1	6	44*	15	20	64*	·
COc1ccc(S(=O)(=O)n2nc(OC(=O)c3ccncc3)cc2N)cc1	-9	2	1	1	7	-1
Oc1ccc(Oc2ccc3c(C(F)(F)F)cc(C(F)(F)F)nc3n2)cc1	·	-5	4	132*	0	2
CCOC(=O)c1c(NC(=O)CSc2nc3ccccc3c(=O)n2-c2ccccc2)sc(C(C)=O)c1C	4	5	-4	-17	13	0
SMILES	S1P3 antag	FXIa inh 1536	Thrombin inh	hK5 inh	FXIIa inh	DTT redox prof
COc1ccc(C(=O)Nc2nc3nccc(-c4ccccc4)n3n2)cc1	12	-12	-7	-9	-6	0
Cc1ccc(NC(=O)c2ccc(OC(=O)COc3cccc(Cl)c3)cc2)cc1	-5	7	77*	-15	8	0
O=C(N/N=C/c1cn(Cc2ccccc2)c2ccccc12)c1cccnc1	28*	-1	-4	-4	6	0
Nc1nc(C(F)(F)F)c(Br)c(=O)n1N	-11	-3	1	0	4	6
Cc1ccc2c(c1)c1c3n2CCCNC3CCC1 (stereo not drawn)	14	-13	41*	-26	18	2
N#CCc1c(C#N)c(N)nc(N2CCCC(CO)C2)c1C#N (stereo not drawn)	8	2	2	6	7	0
CCCN1C(=O)/C(=C/c2c(N3CCNC(=O)C3CC(=O)OC)nc3c(C)cccn3c2=O)SC1=S (stereo not drawn)	6	10	0	-5	7	·
CC(C)(C)c1[nH]c2ccccc2c1/C=N/O	·	0	-2	32	8	0
O=C(Nc1nnc(CSCc2ccc(F)cc2)s1)c1ccc([N+](=O)[O-])cc1	-10	7	-7	-11	17	0
COC(=O)c1ccccc1NC(=O)COc1ccc(S(=O)(=O)NC(C)C)cc1	2	-4	0	3	11	0
Cc1nnc(NC(=O)c2oc3cc(C)c(C)cc3c2C)s1	2	8	-1	-5	14	-1
Cc1ccc(N=Cc2c(O)n(-c3ccc4c(c3)OCO4)c(=O)c3ccccc23)cc1	·	-3	1	2	43*	1
Cc1cc(C)n(C(=O)CNc2cccc(Cl)c2C)n1	-2	5	5	46*	44*	2
O=C(CSc1nnc(-c2ccccc2)c(-c2ccccc2)n1)NC1CCS(=O)(=O)C1 (stereo not drawn)	-17	1	1	3	11	-2
COC(=O)/C=C/C(=O)Nc1cccnc1	·	-6	-10	-2	4	-4
CCOc1ccc(S(=O)(=O)N2CCN(S(=O)(=O)c3ccc(OCC)cc3)C(C)C2)cc1 (stereo not drawn)	71*	-6	-2	-4	4	1
CCCC(c1nnnn1CCOC)N1CCN(c2nc3ccccc3s2)CC1 (stereo not drawn)	-6	-1	·	-1	8	-1
Cc1onc(-c2c(F)cccc2Cl)c1-c1nnc(-c2ccc(C(F)(F)F)cc2)o1	-8	33	18	33	57*	·
O=c1cc(CO)occ1OCc1cccc(F)c1	·	-7	5	40*	9	2
COc1ccc(NC(NC(=O)c2cccnc2)C(Cl)(Cl)Cl)cc1 (stereo not drawn)	0	29	12	14	55*	-1
O=C(Nc1ccccc1)ON=C1CCCC1	-3	12	0	1	8	0
CCC(Sc1nc2sc(C(=O)OC)c(C)c2c(=O)n1N)C(=O)NCC1CCCO1 (stereo not drawn)	·	14	18	43*	29	3
